Test results taken from ChEMBL document CHEMBL1137312, “Design and synthesis of a novel photoaffinity ligand for the dopamine and serotonin transporters based on 2beta-carbomethoxy-3beta-biphenyltropane” (J Med Chem, 2006).
The source made the active and inactive calls. No cut-off for these calls is given here.

Key:
[1] = target: Sodium-dependent dopamine transporter (Rattus norvegicus, UniProt P23977); experiment: Displacement of [3H]WIN-35428 from DAT in rat striatal membrane; type: cell membranes, Striatum
Chain of Sodium-dependent dopamine transporter (P23977 whole entry): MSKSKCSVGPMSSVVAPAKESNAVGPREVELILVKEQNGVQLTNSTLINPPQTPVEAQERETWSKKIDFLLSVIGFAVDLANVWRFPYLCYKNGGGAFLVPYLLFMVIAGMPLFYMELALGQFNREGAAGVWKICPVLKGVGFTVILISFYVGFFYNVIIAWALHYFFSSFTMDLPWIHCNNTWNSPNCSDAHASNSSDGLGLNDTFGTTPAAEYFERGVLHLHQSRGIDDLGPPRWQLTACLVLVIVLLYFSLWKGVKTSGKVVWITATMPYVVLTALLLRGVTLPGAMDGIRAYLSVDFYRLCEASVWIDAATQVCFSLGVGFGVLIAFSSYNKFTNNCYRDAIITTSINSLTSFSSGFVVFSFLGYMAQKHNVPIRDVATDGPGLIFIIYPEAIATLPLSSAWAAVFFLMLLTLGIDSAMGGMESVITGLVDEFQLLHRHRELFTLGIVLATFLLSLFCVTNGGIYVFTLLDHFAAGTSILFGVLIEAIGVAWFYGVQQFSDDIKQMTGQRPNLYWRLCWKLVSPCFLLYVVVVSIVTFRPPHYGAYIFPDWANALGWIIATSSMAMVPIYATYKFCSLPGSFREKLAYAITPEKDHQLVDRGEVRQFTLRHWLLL
Outline: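 Competition binding against [3H]WIN 35 428 in rat striatal membranes. Ligand was used as free base, freshly prepared and kept in the dark. Ki from at least three independent experiments, each in triplicate. Values are mean ± SEM.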

[2] = target: Sodium-dependent serotonin transporter (Rattus norvegicus, UniProt P31652); experiment: Displacement of [3H]citaloporam from SERT in rat brain; type: tissue-based
Chain of Sodium-dependent serotonin transporter (P31652 whole entry): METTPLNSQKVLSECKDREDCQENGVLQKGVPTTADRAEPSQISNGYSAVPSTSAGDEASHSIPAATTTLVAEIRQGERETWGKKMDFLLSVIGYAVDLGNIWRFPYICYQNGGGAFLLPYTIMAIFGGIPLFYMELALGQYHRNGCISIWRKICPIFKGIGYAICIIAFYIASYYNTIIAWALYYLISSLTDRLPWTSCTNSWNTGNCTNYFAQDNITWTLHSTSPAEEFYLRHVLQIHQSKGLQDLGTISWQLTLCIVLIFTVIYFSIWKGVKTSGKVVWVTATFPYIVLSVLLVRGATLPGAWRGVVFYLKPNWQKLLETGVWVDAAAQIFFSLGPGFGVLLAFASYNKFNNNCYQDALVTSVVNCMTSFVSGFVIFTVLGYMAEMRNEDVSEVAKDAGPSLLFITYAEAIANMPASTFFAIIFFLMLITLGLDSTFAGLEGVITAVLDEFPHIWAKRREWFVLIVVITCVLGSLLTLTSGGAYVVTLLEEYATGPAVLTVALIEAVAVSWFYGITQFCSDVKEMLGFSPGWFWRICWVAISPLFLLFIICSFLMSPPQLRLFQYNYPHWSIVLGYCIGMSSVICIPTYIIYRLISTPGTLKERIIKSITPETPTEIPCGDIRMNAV
Outline: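 Competition binding against [3H]citalopram in rat brain stem or midbrain membranes. Ligand was used as free base, freshly prepared and kept in the dark. Ki from at least three independent experiments, each in triplicate. Values are mean ± SEM.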

[3] = target: Sodium-dependent dopamine transporter (Homo sapiens) (UniProt Q01959); experiment: Photo labeling activity at human DAT expressed in HEK293 cells in the presence of (-)cocaine; type: cell-based; settings: tested as the 125I-labelled form
Chain of Sodium-dependent dopamine transporter (Homo sapiens) (Q01959 whole entry): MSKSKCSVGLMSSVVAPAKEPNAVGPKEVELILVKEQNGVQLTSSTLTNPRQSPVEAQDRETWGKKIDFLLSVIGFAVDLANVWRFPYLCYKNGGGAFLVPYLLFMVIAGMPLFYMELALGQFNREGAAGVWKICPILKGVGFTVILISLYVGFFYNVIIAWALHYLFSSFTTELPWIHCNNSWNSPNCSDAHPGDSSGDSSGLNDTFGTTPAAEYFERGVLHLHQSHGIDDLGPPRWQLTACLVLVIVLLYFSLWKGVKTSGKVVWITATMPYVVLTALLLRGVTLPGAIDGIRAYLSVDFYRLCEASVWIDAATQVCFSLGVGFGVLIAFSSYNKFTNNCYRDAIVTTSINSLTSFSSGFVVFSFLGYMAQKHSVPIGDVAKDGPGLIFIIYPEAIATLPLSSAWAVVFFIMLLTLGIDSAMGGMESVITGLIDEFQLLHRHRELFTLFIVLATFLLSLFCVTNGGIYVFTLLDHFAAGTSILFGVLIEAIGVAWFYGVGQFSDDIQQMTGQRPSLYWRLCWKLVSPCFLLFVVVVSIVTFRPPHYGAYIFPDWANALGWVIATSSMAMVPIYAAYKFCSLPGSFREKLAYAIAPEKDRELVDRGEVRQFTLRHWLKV
Outline: (§1)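 Cocaine-protection version of the photolabeling. HEK 293 cells expressing hDAT or hSERT were photolabeled with [125I] azido ligand in the presence of 10 µM (-)cocaine. Cells were solubilized and immunoprecipitated with transporter-specific antisera. Read-out was SDS-PAGE and autoradiography.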

[4] = target: Sodium-dependent serotonin transporter (Homo sapiens) (UniProt P31645); experiment: Photo labeling activity at human SERT expressed in HEK293 cells; type: cell-based; settings: tested as the 125I-labelled form
Chain of Sodium-dependent serotonin transporter (Homo sapiens) (P31645 whole entry, looked up): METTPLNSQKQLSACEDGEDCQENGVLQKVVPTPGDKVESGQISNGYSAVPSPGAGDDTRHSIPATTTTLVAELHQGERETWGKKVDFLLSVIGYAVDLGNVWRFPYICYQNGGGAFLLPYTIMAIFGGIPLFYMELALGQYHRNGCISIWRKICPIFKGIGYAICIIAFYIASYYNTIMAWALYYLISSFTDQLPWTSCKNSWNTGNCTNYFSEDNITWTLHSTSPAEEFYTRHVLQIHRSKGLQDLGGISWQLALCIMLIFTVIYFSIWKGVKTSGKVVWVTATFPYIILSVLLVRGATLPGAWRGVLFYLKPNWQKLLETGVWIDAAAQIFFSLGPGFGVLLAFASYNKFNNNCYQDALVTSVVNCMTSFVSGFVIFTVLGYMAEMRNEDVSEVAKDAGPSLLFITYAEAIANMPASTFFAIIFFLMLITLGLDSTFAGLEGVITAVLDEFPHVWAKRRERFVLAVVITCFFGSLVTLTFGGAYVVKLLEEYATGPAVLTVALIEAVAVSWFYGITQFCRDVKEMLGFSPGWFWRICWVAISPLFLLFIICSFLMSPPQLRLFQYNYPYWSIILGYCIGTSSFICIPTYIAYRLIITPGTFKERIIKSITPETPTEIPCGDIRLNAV
Outline: (§2)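 HEK 293 cells expressing hDAT or hSERT were photolabeled with [125I] azido ligand (specific activity about 2000 mCi/µmol, radiochemical purity 99%). Cells were solubilized and lysates immunoprecipitated with DAT- or SERT-specific antisera. Read-out was SDS-PAGE and autoradiography, detecting labeled protein bands of 80 or 66 kDa.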

[5] = target: Sodium-dependent dopamine transporter (Homo sapiens) (UniProt Q01959); experiment: Photo labeling activity at human DAT expressed in HEK293 cells; type: cell-based; settings: tested as the 125I-labelled form; outline: as §2
[6] = target: Sodium-dependent serotonin transporter (Homo sapiens) (UniProt P31645); experiment: Photo labeling activity at human SERT expressed in HEK293 cells in the presence of (-)cocaine; type: cell-based; settings: tested as the 125I-labelled form; outline: as §1

Row | SMILES | Ki [1] [µM] | Ki [2] [µM] | Activity [3] | Activity [4] | Activity [5] | Activity [6]
1 | COC(=O)[C@@H]1C2CCC(C[C@@H]1c1ccc(-c3ccc(N)cc3)cc1)N2C (some centres undefined) | 0.0129 | 1.07 |  |  |  | 
2 | COC(=O)[C@@H]1C2CCC(C[C@@H]1c1ccc(-c3ccc(N=[N+]=[N-])c(I)c3)cc1)N2C (some centres undefined) | 0.0151 | 0.109 | inactive | Active | Active | inactive
3 | COC(=O)[C@@H]1C2CCC(C[C@@H]1c1ccc(-c3ccc(N)c(I)c3)cc1)N2C (some centres undefined) | 0.134 | 0.00882 |  |  |  | 
4 | COC(=O)[C@@H]1C2CCC(C[C@@H]1c1ccc(-c3ccc([N+](=O)[O-])cc3)cc1)N2C (some centres undefined) | 0.00503 | 0.051 |  |  |  | 
5 | COC(=O)[C@@H]1C2CCC(C[C@@H]1c1ccc(Br)cc1)N2C (some centres undefined) | 0.00042 | 0.0041 |  |  |  | 
